Measured values from PubChem BioAssay.
Calls of active or inactive are those of the source.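 Rule for the calls, unless noted: active = viability at or below 30% in both replicate assays; inconclusive = viability at or below 30% in just one of the two assays; inactive = the rest.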

How the values were obtained:
[1] = reducers of endogenous Her2 protein level, primary screen, SKBR3 breast tumor cells, AlphaScreen, ATP viability (AID 461;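 active = Her2 level under about 52% in both replicate screens, with viability over 70% of control, limit read from the data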;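 for Her2 level: lower value means less Her2 protein in the cells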;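 for viability: percent of carrier control wells set as 100% viability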); details: 18-24 h, measured here: SKBR3 viability, ATP luminescence, at 10 µM
[2] = target: Receptor tyrosine-protein kinase erbB-2 (Homo sapiens) (UniProt P04626); assay: as above; details: 18-24 h, at 10 µM, stronger effect = lower value
[3] = SK-BR-3 cell growth inhibitors, pilot screen, 24 h, human (AID 572;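 active = viability at or below 10% of carrier control in both of two separate runs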;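 note: compound exposure lasted between 18 and 24 h rather than exactly 24 h; 100% = carrier-treated control wells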); details: SK-BR-3 viability, CellTiter-Glo luminescence, at 10 µM, stronger effect = lower value
[4] = HUVEC growth inhibition – cell-based, human, primary screen (AID 575); details: HUVEC proliferation, CellTiter-Glo luminescence, 72 h; at 10 µM; stronger effect = lower value;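 note: 100% = median of untreated cell wells with 0.1% DMSO on each plate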
In short: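 Test system: primary human umbilical vein endothelial cells. Quantity: 1250 cells/well. Compound: single 10 µM dose, 0.1% DMSO, from 5x medium stock. Timing: 72 h treatment at 37 °C. Detection: ATP-based CellTiter-Glo luminescent read. Benchmarks: vehicle and MePR control wells. Format: 384-well plates coated with collagen.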

[5] = growth inhibitors of H69AR lung tumor, primary screen, human, duplicate replicates (AID 580;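 active = viability at or under a set limit in both replicates, limit being median viability minus 3 SD, cut at about 48% in these data, passing the limit was not always enough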;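 note: 100% = mean luminescence of untreated wells and 0% = no signal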); details: H69AR lung tumor cells viability, ATP luminescence, 72 h; at 10 µM; stronger effect = lower value
[6] = reversal of MRP1-mediated doxorubicin resistance, pilot screen, H69AR cells, doxorubicin co-treatment (AID 601;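 active = viability loss from added drug above about 55%, and viability with drug at most 40%, in both replicates, limit read from the data, passing the limit was not always enough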); details: CellTiter-Glo, 72 h, at 10 µM; for differential viability (reversal): stronger effect = higher value
[7] = 384-well plate pilot, post-Golgi transport modulator project, inhibition of yeast transport mutant growth (AID 636; in the data active = inhibition above about 31%); details: absorbance 615 nm, about 18 h, stronger effect = higher value
[8] = growth suppression of yeast trafficking mutant, preliminary HTS, modulators of trafficking downstream of Golgi apparatus project, 1536-format plate, OD 615 nm (AID 637; in the data active = inhibition above about 30%); details: yeast transport mutant growth, absorbance 615 nm, 18 h; stronger effect = higher value
[9] = H69AR cells + 2 uM doxorubicin, measured here: viability with 2 uM doxorubicin, stronger effect = lower value
[10] = H69AR cells, compound alone cytotoxicity

Sequence of Receptor tyrosine-protein kinase erbB-2 (Homo sapiens) (P04626 whole entry, looked up): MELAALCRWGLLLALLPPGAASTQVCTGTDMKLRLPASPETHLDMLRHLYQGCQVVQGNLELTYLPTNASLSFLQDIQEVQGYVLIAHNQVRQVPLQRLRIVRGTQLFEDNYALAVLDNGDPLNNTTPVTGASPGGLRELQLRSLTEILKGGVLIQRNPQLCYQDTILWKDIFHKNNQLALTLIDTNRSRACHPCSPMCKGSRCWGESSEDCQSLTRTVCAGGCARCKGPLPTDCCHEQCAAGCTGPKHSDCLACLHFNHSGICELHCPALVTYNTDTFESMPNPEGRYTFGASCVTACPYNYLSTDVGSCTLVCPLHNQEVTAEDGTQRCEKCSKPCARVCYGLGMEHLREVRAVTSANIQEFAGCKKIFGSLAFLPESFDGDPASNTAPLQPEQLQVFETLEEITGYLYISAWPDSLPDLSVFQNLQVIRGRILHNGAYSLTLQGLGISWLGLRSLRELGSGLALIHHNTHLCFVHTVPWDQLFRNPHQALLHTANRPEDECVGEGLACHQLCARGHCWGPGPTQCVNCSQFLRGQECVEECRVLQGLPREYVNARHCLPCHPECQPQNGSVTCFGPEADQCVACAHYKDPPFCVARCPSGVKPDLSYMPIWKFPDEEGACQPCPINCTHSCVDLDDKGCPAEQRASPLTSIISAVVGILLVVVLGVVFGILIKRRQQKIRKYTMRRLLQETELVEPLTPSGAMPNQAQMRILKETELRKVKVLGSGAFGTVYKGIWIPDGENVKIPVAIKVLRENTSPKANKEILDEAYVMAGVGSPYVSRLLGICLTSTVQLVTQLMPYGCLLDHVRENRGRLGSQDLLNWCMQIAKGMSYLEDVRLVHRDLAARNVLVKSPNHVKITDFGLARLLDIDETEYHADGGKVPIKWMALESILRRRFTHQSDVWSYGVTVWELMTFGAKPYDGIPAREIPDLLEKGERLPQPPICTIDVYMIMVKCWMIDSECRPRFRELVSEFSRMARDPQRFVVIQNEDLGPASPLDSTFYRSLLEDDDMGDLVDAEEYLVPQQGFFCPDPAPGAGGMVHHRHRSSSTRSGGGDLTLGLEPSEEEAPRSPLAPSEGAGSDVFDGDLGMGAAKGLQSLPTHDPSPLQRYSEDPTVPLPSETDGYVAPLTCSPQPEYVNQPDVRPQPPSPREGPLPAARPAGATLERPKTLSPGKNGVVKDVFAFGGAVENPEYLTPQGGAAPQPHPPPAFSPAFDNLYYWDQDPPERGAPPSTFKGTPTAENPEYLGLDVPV

Row | Structure (SMILES) | viability [1] | Her2 level [2] | viability [3] | viability [4] | viability [5] | differential viability (reversal) ([6]; H69AR cells + 2 uM doxorubicin) | viability [6, 9] | viability [6, 10] | inhibition [7] | inhibition [8]
1 | CCN(CC)CCCN(Cc1cc2cc(OC)ccc2[nH]c1=O)C(=O)Nc1ccccc1 | 90% | 73% (inactive) | 90% (inactive) | 65.8% (inactive) | 77.7% (inactive) | 3.46% (inactive) | 74.3% | 77.7% | -5.73% (inactive) | -1.97% (inactive)
2 | COc1ccc(-c2cc(C(F)(F)F)nc(SCC(=O)NCc3ccco3)n2)cc1OC | 96.5% | 84% (inactive) | 96.5% (inactive) | 68.1% (inactive) | 55.2% (inactive) | -25.6% (inactive) | 80.9% | 55.2% | -0.66% (inactive) | -0.32% (inactive)
3 | O=C(NC1=NCCS1)NC12CC3CC(CC(C3)C1)C2 | 111% | 106% (inactive) | 111% (inactive) | 98.4% (inactive) | 93% (inactive) | 4.27% (inactive) | 88.7% | 93% | -4.53% (inactive) | 5.08% (inactive)
4 | O=c1[nH]c(=O)n(C2CCCCCC2)c(O)c1C=NCc1ccc(F)cc1 | 90% | 86.5% (inactive) | 90% (inactive) | 90.1% (inactive) | 81.5% (inactive) | -4.79% (inactive) | 86.3% | 81.5% | -6.8% (inactive) | -2.22% (inactive)
5 | CCCN(S(=O)(=O)c1ccc(OCC)cc1)S(=O)(=O)c1cccs1 | 89% | 100% (inactive) | 89% (inactive) | 88.1% (inactive) | 89.8% (inactive) | 5.81% (inactive) | 84% | 89.8% | 0.8% (inactive) | -10.8% (inactive)
6 | COc1ccc(C(C(C(=O)c2ccco2)N2CCOCC2)N2CCOCC2)cc1 (stereo not given) | 97% | 95% (inactive) | 97% (inactive) | 85.6% (inactive) | 87.3% (inactive) | -4.03% (inactive) | 91.4% | 87.3% | -6.53% (inactive) | -10.6% (inactive)
7 | Clc1ccc2nc(N3CCCCC3)[nH]c2c1 | 90.5% | 78.5% (inactive) | 90.5% (inactive) | 105% (inactive) | 91.9% (inactive) | 11.6% (inactive) | 80.3% | 91.9% | -7.84% (inactive) | 2.79% (inactive)
8 | CCSc1nnc(NC(=O)c2nn(C(C)C)c(=O)c3ccccc23)s1 | 99% | 77.5% (inactive) | 99% (inactive) | 81.5% (inactive) | 79.4% (inactive) | -9.27% (inactive) | 88.7% | 79.4% | -5.39% (inactive) | -2% (inactive)
9 | COc1cc(C2C(C#N)=C(N)OC3=C2C(=O)CCC3)ccc1OC(=O)N1CCOCC1 (stereo not given) | 132% | 91.5% (inactive) | 132% (inactive) | 93% (inactive) | 87.3% (inactive) | 3.67% (inactive) | 83.6% | 87.3% | -5.87% (inactive) | -0.66% (inactive)
10 | CCNc1nc(NCC)n2c(SCc3nc4ccccc4c(=O)[nH]3)nnc2n1 | 100% | 112% (inactive) | 100% (inactive) | 106% (inactive) | 78.1% (inactive) | -9.12% (inactive) | 87.2% | 78.1% | -1.58% (inactive) | -0.66% (inactive)
11 | Cc1ccc(C(c2nnnn2CCC(C)C)N2CCN(C)CC2)cc1 (stereo not given) | 90.5% | 84% (inactive) | 90.5% (inactive) | 97.9% (inactive) | 98.8% (inactive) | 5.6% (inactive) | 93.2% | 98.8% | -6.67% (inactive) | 1.97% (inactive)
12 | CCSc1nc2c(c(=O)n1CC)SC(C)C2 (stereo not given) | 102% | 86.5% (inactive) | 102% (inactive) | 111% (inactive) | 94.1% (inactive) | 6.39% (inactive) | 87.7% | 94.1% | -5.47% (inactive) | 6.07% (inactive)
13 | O=C(CSc1nc(O)c(Cc2ccccc2)c(=O)[nH]1)Nc1ccccc1 | 103% | 97% (inactive) | 103% (inactive) | 106% (inactive) | 86.2% (inactive) | 0.23% (inactive) | 85.9% | 86.2% | -2.08% (inactive) | -2.33% (inactive)
14 | Cc1cc(N2CCC3(CC2)OCCO3)n2nc(C)c(-c3ccc(Cl)cc3)c2n1 | 84.5% | 84% (inactive) | 84.5% (inactive) | 71.9% (inactive) | 90.9% (inactive) | 12.5% (inactive) | 78.4% | 90.9% | -5.68% (inactive) | 2.38% (inactive)
15 | c1ccc(N=P(c2nc3ccccc3o2)(N2CCOCC2)N2CCOCC2)cc1 | 119% | 89.5% (inactive) | 119% (inactive) | 104% (inactive) | 91.4% (inactive) | 1.96% (inactive) | 89.4% | 91.4% | -4.27% (inactive) | 7.26% (inactive)
16 | CCSc1nnc(NC(=O)CSc2ncccn2)s1 | 97.5% | 102% (inactive) | 97.5% (inactive) | 112% (inactive) | 107% (inactive) | 22.3% (inactive) | 84.5% | 107% | -5.07% (inactive) | -2.74% (inactive)
17 | O=C(CSc1nnc(CNC(=O)c2cccs2)o1)NC1CCCC1 | 102% | 100% (inactive) | 102% (inactive) | 102% (inactive) | 82.4% (inactive) | -0.76% (inactive) | 83.2% | 82.4% | -0.26% (inactive) | -1.17% (inactive)
18 | CCCCCn1c(CN2CCN(C(=O)OCC)CC2)nc2c1c(=O)[nH]c(=O)n2C | 82% | 94.5% (inactive) | 82% (inactive) | 88.9% (inactive) | 98.5% (inactive) | 15.8% (inactive) | 82.7% | 98.5% | -0.67% (inactive) | 0.16% (inactive)
19 | COc1cccc(C(=O)n2cnnc2N)c1OC | 120% | 88.5% (inactive) | 120% (inactive) | 89.2% (inactive) | 89.9% (inactive) | 6.76% (inactive) | 83.1% | 89.9% | -5.6% (inactive) | -3.49% (inactive)
20 | Cc1cc(SCC(N)=O)nc(SCC(=O)c2ccccc2)n1 | 92.5% | 89% (inactive) | 92.5% (inactive) | 106% (inactive) | 99.8% (inactive) | 10.1% (inactive) | 89.7% | 99.8% | -0.53% (inactive) | -5.08% (inactive)
21 | COc1ccc(-n2c(Cc3cccn3C)nnc2SCC(=O)NCC2CCCO2)cc1 (stereo not given) | 100% | 107% (inactive) | 100% (inactive) | 93.9% (inactive) | 100% (inactive) | 7.7% (inactive) | 92.3% | 100% | -0.9% (inactive) | 3% (inactive)
22 | Cc1c(C(=O)NCCC2=CCCCC2)oc2ccc(S(=O)(=O)N3CCC4(CC3)OCCO4)cc12 | 94.5% | 104% (inactive) | 94.5% (inactive) | 49.1% (inactive) | 48.1% (active) | -4.29% (inactive) | 52.4% | 48.1% | -10.8% (inactive) | -11.5% (inactive)
23 | Fc1ccc(Cn2nnc(-c3ccc(CN4CCOCC4)cc3)n2)cc1 | 88% | 122% (inactive) | 88% (inactive) | 108% (inactive) | 103% (inactive) | 6.81% (inactive) | 96.3% | 103% | 84.7% (active) | 43% (active)
24 | COc1cccc(C2C(C(=O)c3cc4ccccc4o3)=C(O)C(=O)N2CCN(C)C)c1OC (stereo not given) | 104% | 94.5% (inactive) | 104% (inactive) | 96.8% (inactive) | 100% (inactive) | 4.93% (inactive) | 95.4% | 100% | -3.87% (inactive) | 11.3% (inactive)
25 | CCc1ccc(N2CC(C(=O)OCC(=O)Nc3cc(C)on3)CC2=O)cc1 (stereo not given) | 94% | 92% (inactive) | 94% (inactive) | 107% (inactive) | 110% (inactive) | 11.1% (inactive) | 99.2% | 110% | 0.9% (inactive) | -3.83% (inactive)
26 | CCc1ccccc1-n1c(SCC(=O)N2CCCC2)nnc1-c1ccccn1 | 106% | 99.5% (inactive) | 106% (inactive) | 123% (inactive) | 95.3% (inactive) | 1.95% (inactive) | 93.3% | 95.3% | 1.92% (inactive) | -6.03% (inactive)
27 | Cn1c(=O)[nH]c(=O)c2[nH]c(CN3CCN(C(=O)c4ccco4)CC3)nc21 | 98.5% | 80% (inactive) | 98.5% (inactive) | 90.3% (inactive) | 107% (inactive) | 13.8% (inactive) | 92.9% | 107% | -1.58% (inactive) | 0.73% (inactive)
28 | CC(=O)C1=C(C)NC(C)=C(C(C)=O)C1c1cccs1 | 99% | 86% (inactive) | 99% (inactive) | 84.8% (inactive) | 87% (inactive) | 5.3% (inactive) | 81.7% | 87% | -2.08% (inactive) | -4% (inactive)
29 | CCC(C)c1ccc(NC(=O)c2cccnc2)cc1 (stereo not given) | 93% | 106% (inactive) | 93% (inactive) | 81.6% (inactive) | 92.5% (inactive) | 5.06% (inactive) | 87.4% | 92.5% | -0.54% (inactive) | -1.64% (inactive)
